In ChEMBL document CHEMBL1150377, “Design of antiangiogenic hypoxic cell radiosensitizers: 2-nitroimidazoles containing a 2-aminomethylene-4-cyclopentene-1,3-dione moiety” (Bioorg Med Chem, 2008) one finds inhibition, IC50 and Ratio data, which are given here for seven compounds.

The species named for one experiment is Gallus gallus. Put plainly: Antiangiogenic activity in chick embryo chorioallantoic membrane assessed as number of eggs showing 3 mm avascular zone at 100 ug relative to control. The class given is functional, tissue-based. Summed up:
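Chick CAM assay on 4-day-old embryos in shell; 10 µL sample in 1% methyl cellulose/0.9% NaCl applied inside a ring on the CAM, 48 h at 37.6 °C, then fat emulsion injected to show vessels. Six eggs per group, repeated more than three times. Inhibition (%) = eggs with ≥3 mm avascular zone around ring / eggs in group ×100.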

The target in experiment [1] is 72 kDa type IV collagenase (Homo sapiens, UniProt P08253). Briefly: Inhibition of human bowes melanoma cell MMP2.
72 kDa type IV collagenase, sequence (P08253 whole entry): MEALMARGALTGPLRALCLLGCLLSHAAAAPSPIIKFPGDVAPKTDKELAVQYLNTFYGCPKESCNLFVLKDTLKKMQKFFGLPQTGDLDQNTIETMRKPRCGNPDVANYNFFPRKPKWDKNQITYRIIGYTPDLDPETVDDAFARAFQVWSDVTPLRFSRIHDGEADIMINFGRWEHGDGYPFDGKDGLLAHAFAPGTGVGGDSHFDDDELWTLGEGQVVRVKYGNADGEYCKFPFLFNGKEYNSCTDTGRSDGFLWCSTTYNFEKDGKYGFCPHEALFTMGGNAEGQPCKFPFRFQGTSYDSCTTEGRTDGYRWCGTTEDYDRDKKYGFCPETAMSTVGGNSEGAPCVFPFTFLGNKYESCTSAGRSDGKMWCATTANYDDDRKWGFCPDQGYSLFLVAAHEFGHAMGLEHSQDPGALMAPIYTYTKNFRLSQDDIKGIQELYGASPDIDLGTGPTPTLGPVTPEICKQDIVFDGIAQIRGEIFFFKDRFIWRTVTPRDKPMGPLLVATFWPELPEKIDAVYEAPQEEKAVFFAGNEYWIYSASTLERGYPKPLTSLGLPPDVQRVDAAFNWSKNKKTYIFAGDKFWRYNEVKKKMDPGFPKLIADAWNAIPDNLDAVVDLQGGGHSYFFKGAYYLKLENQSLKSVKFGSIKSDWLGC
Experiment [2] has as its target Matrix metalloproteinase-9 (Bos taurus, UniProt P52176). Put plainly: Inhibition of bovine arterial endothelial cell MMP9. The experiment is classed as cell-based.
The nature of experiment [3]: Radiosensitizing activity in mouse EMT6/KU cells assessed as enhancement ratio reducing surviving fraction of cells at […] after 5 to 7 days. The class given is functional. Summed up:
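They were then irradiated with 6 MV X-rays at 2.0 Gy/min, replated, and scored for colonies after 5–7 days. Survival curves were least-squares fitted. ER is the ratio of radiation doses giving 1% survival.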

The nature of experiment [4]: Radiosensitizing activity in mouse EMT6/KU cells assessed as enhancement ratio reducing surviving fraction of cells at 1 mM after 5 to 7 days. The experiment is classed as functional. Summed up:
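EMT6/KU cells at 2×10⁶ cells/mL in drug-containing MEM in glass tubes, made hypoxic with 95% N₂/5% CO₂ for 60 min. Irradiated with 6 MV X-rays at 2.0 Gy/min, then plated. After 5–7 days replated for colony formation. Survival curves fitted by least squares; ER = ratio of radiation doses giving 1% survival.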

For experiment [5], the target named is Vascular endothelial growth factor receptor 1 (Homo sapiens, UniProt P17948). Briefly: Inhibition of Flt1 expressed in mouse NIH3T3 cells by autoradiography. The experiment is classed as cell-based.
Vascular endothelial growth factor receptor 1, sequence (P17948 whole entry): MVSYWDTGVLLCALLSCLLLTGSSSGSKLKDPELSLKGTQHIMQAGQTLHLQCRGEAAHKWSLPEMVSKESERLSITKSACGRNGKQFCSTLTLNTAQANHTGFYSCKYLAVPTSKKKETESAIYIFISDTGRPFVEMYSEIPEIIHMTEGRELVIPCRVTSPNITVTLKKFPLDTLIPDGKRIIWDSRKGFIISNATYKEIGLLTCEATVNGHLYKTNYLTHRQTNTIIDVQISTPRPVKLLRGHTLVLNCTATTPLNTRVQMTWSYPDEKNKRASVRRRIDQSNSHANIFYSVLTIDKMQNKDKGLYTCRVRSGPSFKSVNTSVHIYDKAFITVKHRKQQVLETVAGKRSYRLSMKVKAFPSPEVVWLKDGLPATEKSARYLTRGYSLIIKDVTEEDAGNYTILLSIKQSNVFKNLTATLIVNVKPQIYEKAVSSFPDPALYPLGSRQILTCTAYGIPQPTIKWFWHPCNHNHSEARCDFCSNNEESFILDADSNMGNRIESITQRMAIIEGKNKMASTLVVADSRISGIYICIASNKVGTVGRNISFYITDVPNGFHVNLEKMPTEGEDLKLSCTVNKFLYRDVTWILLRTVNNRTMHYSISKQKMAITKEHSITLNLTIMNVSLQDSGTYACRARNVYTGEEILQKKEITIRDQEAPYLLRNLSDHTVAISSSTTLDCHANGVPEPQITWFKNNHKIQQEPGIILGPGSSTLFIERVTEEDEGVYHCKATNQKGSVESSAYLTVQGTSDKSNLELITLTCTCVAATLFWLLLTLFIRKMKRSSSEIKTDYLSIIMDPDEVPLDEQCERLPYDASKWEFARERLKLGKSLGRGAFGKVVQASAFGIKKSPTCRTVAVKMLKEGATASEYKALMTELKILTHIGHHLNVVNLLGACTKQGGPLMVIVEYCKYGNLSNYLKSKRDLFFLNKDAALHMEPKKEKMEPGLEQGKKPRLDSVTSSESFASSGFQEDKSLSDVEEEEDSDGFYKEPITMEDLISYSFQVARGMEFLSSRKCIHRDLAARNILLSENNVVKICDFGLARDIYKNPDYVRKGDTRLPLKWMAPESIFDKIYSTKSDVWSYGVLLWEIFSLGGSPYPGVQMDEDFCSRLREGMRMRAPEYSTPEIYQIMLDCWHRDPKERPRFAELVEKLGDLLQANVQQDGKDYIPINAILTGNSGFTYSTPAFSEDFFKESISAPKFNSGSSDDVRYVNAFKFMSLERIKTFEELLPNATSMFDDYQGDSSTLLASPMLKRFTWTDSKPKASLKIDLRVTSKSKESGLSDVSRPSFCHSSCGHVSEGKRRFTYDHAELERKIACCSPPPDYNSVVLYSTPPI
Experiment [6] deals with Epidermal growth factor receptor (Homo sapiens, UniProt P00533). Briefly: Inhibition of human A431 cell EGFRK assessed as 32P phosphorylation by scintillation counter. The settings on record: a-431. The class given is cell-based. A digest of the protocol: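 Solubilized A431 cell lysate, debris removed, incubated with or without EGF for 30 min at 25 °C. Reaction started with [γ-³²P]ATP, 10 min at 0 °C. After stopping and washing, receptor phosphorylation measured as ³²P by scintillation counting.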
Epidermal growth factor receptor, sequence (P00533 whole entry): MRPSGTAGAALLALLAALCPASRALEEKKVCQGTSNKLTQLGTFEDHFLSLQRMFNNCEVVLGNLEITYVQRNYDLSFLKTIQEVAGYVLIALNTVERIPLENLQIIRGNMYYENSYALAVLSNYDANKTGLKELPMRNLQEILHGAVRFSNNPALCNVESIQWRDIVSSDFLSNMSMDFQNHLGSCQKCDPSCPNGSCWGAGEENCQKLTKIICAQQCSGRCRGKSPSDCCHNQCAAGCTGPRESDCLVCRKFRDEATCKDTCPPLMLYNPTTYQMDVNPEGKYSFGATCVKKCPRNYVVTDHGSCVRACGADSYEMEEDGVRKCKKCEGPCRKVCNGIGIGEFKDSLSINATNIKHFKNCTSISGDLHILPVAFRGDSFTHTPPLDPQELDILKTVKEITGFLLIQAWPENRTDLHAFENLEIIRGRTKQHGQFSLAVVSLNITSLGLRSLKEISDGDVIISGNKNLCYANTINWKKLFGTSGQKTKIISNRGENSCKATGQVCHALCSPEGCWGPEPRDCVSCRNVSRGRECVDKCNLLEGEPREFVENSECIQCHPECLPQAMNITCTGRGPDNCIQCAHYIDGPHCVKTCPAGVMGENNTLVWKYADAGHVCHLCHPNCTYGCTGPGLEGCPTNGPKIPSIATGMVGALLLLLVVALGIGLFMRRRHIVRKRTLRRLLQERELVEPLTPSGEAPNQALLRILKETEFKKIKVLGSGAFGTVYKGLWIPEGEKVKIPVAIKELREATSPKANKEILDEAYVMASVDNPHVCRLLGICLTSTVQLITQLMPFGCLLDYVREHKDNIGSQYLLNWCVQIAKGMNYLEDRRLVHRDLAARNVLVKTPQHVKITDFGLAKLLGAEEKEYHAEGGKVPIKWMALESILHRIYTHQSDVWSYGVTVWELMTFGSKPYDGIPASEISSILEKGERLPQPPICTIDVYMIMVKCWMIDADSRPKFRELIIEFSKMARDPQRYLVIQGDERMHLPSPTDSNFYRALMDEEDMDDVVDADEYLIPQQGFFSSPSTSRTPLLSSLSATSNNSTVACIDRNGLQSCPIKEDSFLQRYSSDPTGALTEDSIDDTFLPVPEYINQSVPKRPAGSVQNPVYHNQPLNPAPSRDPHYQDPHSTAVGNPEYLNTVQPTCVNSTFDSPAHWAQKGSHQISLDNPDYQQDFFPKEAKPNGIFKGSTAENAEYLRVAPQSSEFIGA

Some results are limits rather than exact numbers.

Matrix metalloproteinase-9, sequence (P52176 whole entry): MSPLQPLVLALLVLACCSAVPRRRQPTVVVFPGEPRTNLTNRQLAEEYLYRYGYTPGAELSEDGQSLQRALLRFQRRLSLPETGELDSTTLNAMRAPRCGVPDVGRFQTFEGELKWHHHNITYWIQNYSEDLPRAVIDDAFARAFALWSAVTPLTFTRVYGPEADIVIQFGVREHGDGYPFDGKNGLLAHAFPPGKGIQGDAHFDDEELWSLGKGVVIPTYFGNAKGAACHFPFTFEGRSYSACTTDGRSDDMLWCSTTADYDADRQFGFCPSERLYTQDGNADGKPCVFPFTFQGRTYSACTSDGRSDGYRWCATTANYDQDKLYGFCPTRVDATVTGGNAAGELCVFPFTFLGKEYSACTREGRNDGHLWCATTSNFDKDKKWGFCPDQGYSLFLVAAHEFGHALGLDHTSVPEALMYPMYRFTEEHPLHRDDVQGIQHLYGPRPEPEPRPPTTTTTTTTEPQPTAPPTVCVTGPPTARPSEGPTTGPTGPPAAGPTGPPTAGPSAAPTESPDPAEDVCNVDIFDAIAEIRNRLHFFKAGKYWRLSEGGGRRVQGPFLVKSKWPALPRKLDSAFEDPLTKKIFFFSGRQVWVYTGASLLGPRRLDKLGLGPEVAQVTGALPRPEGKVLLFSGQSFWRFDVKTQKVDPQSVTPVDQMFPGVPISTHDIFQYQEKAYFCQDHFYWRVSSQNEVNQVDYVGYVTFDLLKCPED

For the compound `COC[C@H](Cn1ccnc1[N+](=O)[O-])OC(=O)c1ccc(NC(=O)C(F)(F)F)cc1`, in the experiment filed under Gallus gallus, the inhibition came out at 83%. Moreover, the IC50 in experiment [1] and in experiment [2] was more than 240 µM⁻¹ throughout. Besides, in experiment [3], the Ratio is given as 1.84.

`O=C(Cn1ccnc1[N+](=O)[O-])NCCO` [ETANIDAZOLE]: the Ratio in experiment [4] turned out to be 1.72.

`CC(C)(C)c1ccc(OC[C@@H](Cn2ccnc2[N+](=O)[O-])OC(=O)c2ccc(NC=C3C(=O)C=CC3=O)cc2)cc1`: the IC50 in experiment [5] was 18.4 µM⁻¹; in experiment [2], 67 µM⁻¹; in experiment [6], 1.8 µM⁻¹.

For `CC(C)(C)c1ccc(OC[C@H](Cn2ccnc2[N+](=O)[O-])OC(=O)c2ccc(NC=C3C(=O)C=CC3=O)cc2)cc1`, the IC50 in experiment [1] was found to be 183 µM⁻¹; in experiment [5] it was 184 µM⁻¹; in experiment [2], 103 µM⁻¹; in experiment [6], 18.4 µM⁻¹.

`COC[C@H](Cn1ccnc1[N+](=O)[O-])OC(=O)c1ccc(NC=C2C(=O)C=CC2=O)cc1`: the IC50 in experiment [6] was determined as 23 µM⁻¹.

Take `COC[C@@H](Cn1ccnc1[N+](=O)[O-])OC(=O)c1ccc(NC=C2C(=O)C=CC2=O)cc1`: the IC50 in experiment [1] was 24 µM⁻¹; in experiment [5], 23.4 µM⁻¹; in experiment [2], 53 µM⁻¹.

Regarding `COC[C@@H](Cn1ccnc1[N+](=O)[O-])OC(=O)c1ccc(NC(=O)C(F)(F)F)cc1`, in the experiment listed under Gallus gallus, the inhibition is 43%. Also, the IC50 in experiment [1] and in experiment [2] was more than 240 µM⁻¹ in each case. In experiment [3], the Ratio was 2.02.
